The source made the active and inactive calls.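 How the source made its calls, unless noted: active means compounds giving at least 50% inhibition in the cell-based MKP-3 phosphatase rescue imaging test; inactive means the rest.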
What was measured:
[1] = inhibitors of TNFa-induced NFkB p65 translocation, primary screen, imaging, HUVEC, MLSMR starter and 10KST1 sets (AID 438;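 active means inhibition above 20% together with a positive visual image hit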;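 further: compound added about 3h40 before a 20 min TNFalpha stimulation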;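 on inhibition: signal is the nuclear over cytoplasmic p65 intensity ratio per well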); settings: HUVEC TNFa-induced p65 nuclear translocation; cell count: measured here: nuclei count (cytotoxicity indicator), at 2.08 µM; inhibition: at 2 µM, stronger effect = higher value, 0% TNFa-plus-vehicle, 100% no-TNFa wells
[2] = inhibitors of E-selectin induction by TNFa, primary screen, imaging, HUVEC, immunofluorescence, MLSMR starter and 10KST1 sets (AID 487;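 active means visually confirmed hit in the image check and inhibition above 20%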;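 on inhibition: signal is fraction of cell area covered by stained E-selectin grains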;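 on nuclei count: 100% = median nuclei count of all wells on the same plate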); settings: HUVEC TNFalpha-induced E-selectin immunofluorescence imaging, at 2 µM; inhibition: stronger effect = higher value; nuclei count: measured here: cell number, toxicity
[3] = DUSP6 inhibitors restoring Erk phosphorylation by chemical complementation, primary imaging in DUSP6-transfected HeLa (AID 609); settings: HeLa MKP-3 transfected, phospho-Erk imaging KS statistic, at 10 µM, cells stimulated with TPA for 15 min;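 on inhibition: phospho-Erk level distribution per well compared with pooled transfected vehicle control wells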
[4] = target: Dual specificity protein phosphatase 6 (Homo sapiens) (UniProt Q16828); test: as above; settings: HeLa MKP-3 transfected, phospho-Erk imaging KS statistic; at 10 µM; stronger effect = higher value; cells stimulated with TPA for 15 min
[5] = target: Voltage-gated potassium channel subunit beta-2 (Rattus norvegicus) (UniProt P62483); test: KvBeta enzyme negative modulators, primary screen, biochemical, NADPH fluorescence (AID 622;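 active means fluorescence slope higher than the sample average by over 3 SD, cut at about -0.22 in these data, passing the limit was not always enough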;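 further: slope of raw intensity against log time taken from 70 to 1610 s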); settings: recombinant KvBeta, 4-cyanobenzaldehyde reduction, at 10 µM, stronger effect = higher value
[6] = target: Voltage-gated potassium channel subunit beta-2 (Rattus norvegicus) (UniProt P62483); test: KvBeta positive modulators, primary screen, biochemical, NADPH fluorescence (AID 623;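 active means NADPH fluorescence slope more negative than the mean of all samples by about 3 SD, 99.7% confidence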;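 further: fluorescence intensity change per second fitted from 20 to 320 s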); settings: Recombinant KvBeta, NADPH fluorescence decrease slope, 10 min; at 10 µM; stronger effect = lower value
[7] = target: Alpha-2C adrenergic receptor (Homo sapiens) (UniProt P18825); test: modulators of alpha2C/GIRK thallium flux, primary screen, cell-based, HEK293 alpha2C/GIRK1/2 (AID 624;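 active means fluorescence slope after compound addition differing from the mean of all screened samples at 99.7% confidence, in either direction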;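 further: slope of fluorescence ratio to pre-addition baseline per second over 15 to 24 s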); settings: thallium flux BTC fluorescence, at 10 µM, actives lie on both sides
[8] = inhibitors of larval lipid processing in zebrafish, primary screen, whole organism, PED6 fluorescence, gall bladder and intestine (AID 686;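 active means a full or partial loss of lipid-probe fluorescence in the fish gall bladder, intestine or both, judged by eye; inactive means no fluorescence loss, or compound toxic to the fish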;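 further: larvae 5 to 7 days old with five fish per well; signal comes from phospholipase A2 cleavage of quenched PED6 carried via bile; overnight exposure to compound and PED6 before scoring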); settings: Zebrafish larvae PED6 lipid processing, fluorescence scoring; screened at 20 µM (by protocol)
Outline: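 system = live zebrafish larvae aged 5-7 days, whole organism | probe or stimulus = ingested quenched lipid PED6 at 100 nM | doses = 20 µM single dose | timing = overnight exposure | detection = fluorescence microscopy with visual scoring of gall bladder and intestine | read-out = visual per-well fluorescence inhibition score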

[9] = inhibitors of Chlamydomonas gravitaxis, primary screen, whole organism, Chlamydomonas reinhardtii, WT vs cilia-less mutant, absorbance, 96-well (AID 463189;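 active means inhibition at or above 50% relative to wild type and mutant plate controls; inactive means inhibition below 50%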;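 further: 0% = wild type cc124 cells in DMSO and 100% = ciliumless bld1 mutant cells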); settings: OD600 absorbance, 2 days, at 10 µM, stronger effect = higher value
[10] = measured here: cell density z-score
[11] = measured here: nuclear c-Myc green intensity z-score
[12] = measured here: nuclear pErk red intensity z-score, stronger effect = higher value

Sequence of Alpha-2C adrenergic receptor (Homo sapiens) (P18825 whole entry, looked up): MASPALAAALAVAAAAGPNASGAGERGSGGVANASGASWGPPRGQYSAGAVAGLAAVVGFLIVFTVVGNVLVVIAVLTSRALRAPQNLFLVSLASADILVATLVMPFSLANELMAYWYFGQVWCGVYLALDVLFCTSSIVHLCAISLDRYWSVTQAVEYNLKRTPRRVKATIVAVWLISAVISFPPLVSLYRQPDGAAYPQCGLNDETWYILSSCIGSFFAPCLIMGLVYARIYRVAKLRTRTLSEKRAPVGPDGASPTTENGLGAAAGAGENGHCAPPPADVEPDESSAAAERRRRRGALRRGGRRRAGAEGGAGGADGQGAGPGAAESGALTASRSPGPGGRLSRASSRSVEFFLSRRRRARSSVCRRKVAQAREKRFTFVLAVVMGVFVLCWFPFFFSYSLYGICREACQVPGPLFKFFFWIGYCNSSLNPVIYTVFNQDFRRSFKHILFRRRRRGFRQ
Sequence of Voltage-gated potassium channel subunit beta-2 (Rattus norvegicus) (P62483 whole entry, looked up): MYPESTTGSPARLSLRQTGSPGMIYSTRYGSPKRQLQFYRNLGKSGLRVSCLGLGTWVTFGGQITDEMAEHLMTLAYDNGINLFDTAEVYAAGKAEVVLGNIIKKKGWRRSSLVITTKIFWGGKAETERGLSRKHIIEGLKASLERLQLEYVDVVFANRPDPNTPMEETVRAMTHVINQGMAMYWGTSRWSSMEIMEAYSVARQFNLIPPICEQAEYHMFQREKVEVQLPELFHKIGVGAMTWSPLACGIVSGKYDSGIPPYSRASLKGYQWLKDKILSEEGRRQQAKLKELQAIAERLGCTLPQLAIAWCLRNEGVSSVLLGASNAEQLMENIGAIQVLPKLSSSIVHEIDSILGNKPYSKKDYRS
Sequence of Dual specificity protein phosphatase 6 (Homo sapiens) (Q16828 whole entry, looked up): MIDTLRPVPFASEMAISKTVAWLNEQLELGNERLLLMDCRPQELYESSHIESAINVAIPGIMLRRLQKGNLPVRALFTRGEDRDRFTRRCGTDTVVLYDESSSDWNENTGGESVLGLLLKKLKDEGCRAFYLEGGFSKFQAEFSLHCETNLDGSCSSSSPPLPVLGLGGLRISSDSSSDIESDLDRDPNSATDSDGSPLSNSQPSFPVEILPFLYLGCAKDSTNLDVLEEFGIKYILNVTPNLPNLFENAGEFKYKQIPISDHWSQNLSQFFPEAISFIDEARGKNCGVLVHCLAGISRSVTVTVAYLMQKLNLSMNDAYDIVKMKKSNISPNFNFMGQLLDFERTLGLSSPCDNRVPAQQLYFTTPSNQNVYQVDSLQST

| SMILES | cell count [1] | inhibition [1] | inhibition [2] | nuclei count [2] | z-score [3, 10] | z-score [3, 11] | z-score [3, 12] | inhibition [4] | fluorescence slope [5] | NADPH fluorescence slope [6] | slope [7] | outcome [8] | inhibition [9] |
| --- | --- | --- | --- | --- | --- | --- | --- | --- | --- | --- | --- | --- | --- |
| CCN(CC)CCN1C(=O)C(=O)/C(=C(/O)c2ccc(F)cc2)C1c1cccnc1 (stereo not drawn) | 488 | -18.4% (inactive) | -35.7% (inactive) | 128% | -0.0126 | -0.441 | 0.45 | -2.47% (inactive) | -0.493 (inactive) | -5.5e-05 (inactive) | 0.00472 (inactive) | inactive | -7.28% (inactive) |
| CN(C)CCCN1C(=O)C(O)=C(C(=O)c2cc3ccccc3o2)C1c1ccccn1 (stereo not drawn) | 511 | -3.3% (inactive) | -212% (inactive) | 137% | 2.7 | -1.21 | -1.13 | 12.3% (inactive) | -0.525 (inactive) | -4.7e-05 (inactive) | 0.00446 (inactive) | inactive | -5.31% (inactive) |
| CCCOc1ccc(Cn2c(O)cc(=O)[nH]c2=O)cc1 | 568 | 0% (inactive) | -90.4% (inactive) | 188% | -0.648 | -0.788 | 0.279 | -8.95% (inactive) | -0.372 (inactive) | -3.5e-05 (inactive) | 0.00508 (inactive) | inactive | -1.95% (inactive) |
| Cc1ccc(C2/C(=C(\O)c3cnn(-c4ccccc4)c3C)C(=O)C(=O)N2CCN(C)C)o1 (stereo not drawn) | 488 | 4.7% (inactive) | -57.2% (inactive) | 108% | -0.998 | 2.35 | 1.95 | 5.26% (inactive) | -0.583 (inactive) | -3.5e-05 (inactive) | 0.00573 (inactive) | inactive | -22.8% (inactive) |
| N#CC1(P(=O)(c2ccccc2)c2ccccc2)CC1 | 481 | -10.9% (inactive) | -110% (inactive) | 143% | -0.778 | -0.637 | -0.322 | 11.3% (inactive) | -0.546 (inactive) | -5.6e-05 (inactive) | 0.00538 (inactive) | inactive | 5.77% (inactive) |
| CC1(C)Nc2ccc(O)cc2-c2c1ssc2=S | 403 | -28.2% (inactive) | -198% (inactive) | 193% | -0.436 | -0.817 | -1.32 | -0.624% (inactive) | -0.316 (inactive) | 3.7e-06 (inactive) | 0.00209 (inactive) | inactive | -1.08% (inactive) |
| CCOC(=O)CSc1nc(-c2ccncc2)ccc1C#N | 688 | -16.1% (inactive) | -23.4% (inactive) | 174% | -1.46 | -0.434 | 0.758 | -3.95% (inactive) | -0.355 (inactive) | -2e-05 (inactive) | 0.00882 (inactive) | inactive | -7.15% (inactive) |
| O=C1OC2CCC1(c1ccccc1)C2 (stereo not drawn) | 573 | -7% (inactive) | 40.2% (inactive) | 137% | -1.09 | 0.357 | 0.719 | -5.89% (inactive) | -0.524 (inactive) | -7.2e-05 (inactive) | 0.00472 (inactive) | inactive | -4.76% (inactive) |
| COc1ccc(/C(O)=C2\C(=O)C(=O)N(CCN(C)C)C2c2cccc(OC)c2OC)cc1 (stereo not drawn) | 614 | -5.4% (inactive) | -56.5% (inactive) | 192% | 0.97 | 0.147 | -0.253 | 9.61% (inactive) | -0.338 (inactive) | -2.9e-05 (inactive) | 0.00479 (inactive) | inactive | -2.59% (inactive) |
| Fc1ccc(OCCOCCNCC2CCCO2)cc1 (stereo not drawn) | 369 | 0.4% (inactive) | -35.4% (inactive) | 84.5% | 0.189 | 0.788 | 0.463 | 15.1% (inactive) | -0.557 (inactive) | -4.4e-05 (inactive) | 0.00452 (inactive) | inactive | 43.6% (inactive) |
| O=C(O)C1CC=CCC1C(=O)N1CCN(c2nc(-c3ccccc3)c3ccccc3n2)CC1 (stereo not drawn) | 373 | -16.9% (inactive) | -48.5% (inactive) | 165% | -1.19 | 1.08 | 0.0489 | -5.26% (inactive) | -0.305 (inactive) | -7.9e-05 (inactive) | 0.00497 (inactive) | inactive | 28.5% (inactive) |
| Cc1cc(=O)oc(C)c1C(=O)Nc1cccc2nonc12 | 404 | -0.5% (inactive) | -61.8% (inactive) | 132% | 1.68 | -1.68 | -0.173 | -4.7% (inactive) | -0.297 (inactive) | -2.7e-05 (inactive) | 0.00487 (inactive) | inactive | -5.97% (inactive) |
| CN(C)c1ccc(C=NCCC2(O)CCOC(C)(C)C2)cc1 (stereo not drawn) | 326 | -27% (inactive) | -218% (inactive) | 173% | -0.673 | -1.17 | -0.362 | 8.76% (inactive) | -0.416 (inactive) | -0.000167 (inactive) | 0.00576 (inactive) | inactive | -4.27% (inactive) |
| CC1CCc2cc(F)cc3c(O)c(C(=O)NCc4ccco4)c(=O)n1c23 (stereo not drawn) | 531 | -4.5% (inactive) | -39.2% (inactive) | 138% | -0.138 | 1.87 | -4.17 | 5.26% (inactive) | -0.329 (inactive) | 4e-05 (inactive) | 0.00603 (inactive) | inactive | 6.44% (inactive) |
| CCOC(=O)CCc1c(C)c(C#N)c2nc3ccccc3n2c1-n1ccnc1 | 559 | -4.6% (inactive) | -37.8% (inactive) | 140% | 1.11 | -0.305 | 0.783 | 25.8% (inactive) | -0.172 (inactive) | -3.3e-07 (inactive) | 0.0062 (inactive) | inactive | -3.19% (inactive) |
| COCc1cc(C)nc(SCC(=O)Nc2ccc(C)c(C)c2)c1C#N | 618 | -2.6% (inactive) | -92.9% (inactive) | 161% | -2.03 | 0.714 | 1.02 | 5.65% (inactive) | -0.269 (inactive) | -9.9e-06 (inactive) | 0.00532 (inactive) | inactive | -8.23% (inactive) |
| COC(=O)/C(=C1/Oc2cc(C)oc(=O)c2S1)C(F)(F)F | 330 | -2.4% (inactive) | -59.5% (inactive) | 177% | 1.64 | 0.462 | 0.469 | 28% (inactive) | -0.427 (inactive) | -0.000106 (inactive) | 0.0045 (inactive) | inactive | 5.01% (inactive) |
| CCN1CC=C2C(C#N)=C(N)C(C#N)(C#N)[C@H](c3cccc(OC)c3OC)[C@H]2C1 | 560 | -11.4% (inactive) | 26.9% (inactive) | 113% | 1.15 | 1.25 | -1.6 | -3.95% (inactive) | -0.449 (inactive) | -6e-06 (inactive) | -4.3e-17 (inactive) | inactive | -15.5% (inactive) |
| CC1(C)Cc2c(C#N)c(SCC(=O)c3ccccc3)nc(N3CCCC3)c2CO1 | 520 | -6.5% (inactive) | 15.1% (inactive) | 115% | 1.33 | -0.926 | -0.674 | 9.82% (inactive) | -0.395 (inactive) | 8.2e-06 (inactive) | 0.00654 (inactive) | inactive | 46.4% (inactive) |
| COCCCNc1nc2c(c(=O)n(C)c(=O)n2C)n1Cc1cccc(OC)c1 | 434 | -9.7% (inactive) | -93.1% (inactive) | 190% | 2.25 | -1.46 | -1.41 | 4.37% (inactive) | -0.325 (inactive) | 1.1e-05 (inactive) | 0.00428 (inactive) | inactive | -3.39% (inactive) |
| Cc1ccnc(N2CCN(c3c4c(c(C#N)c5nc6ccccc6n35)CCC4)CC2)c1 | 585 | -9% (inactive) | -90.1% (inactive) | 135% | -0.195 | 1.1 | 0.491 | 15.9% (inactive) | -0.401 (inactive) | -2e-05 (inactive) | 0.00557 (inactive) | inactive | -3.36% (inactive) |
| CC1(C)CC(=O)c2cc(C(=O)N3CCCC(C)(C)C3)c(=O)n(-c3ccccc3)c2C1 | 523 | -8% (inactive) | -71.4% (inactive) | 121% | 0.578 | 0.18 | 1.1 | 7.48% (inactive) | -0.48 (inactive) | -0.000165 (inactive) | 0.00502 (inactive) | inactive | 31.5% (inactive) |
| Cc1c(/C(O)=C2/C(=O)C(=O)N(CCCN3CCOCC3)C2c2ccncc2)cnn1-c1ccccc1 (stereo not drawn) | 518 | 8.4% (inactive) | -181% (inactive) | 149% | 0.69 | 0.756 | -0.189 | 8.76% (inactive) | -0.552 (inactive) | -1.5e-05 (inactive) | 0.00511 (inactive) | inactive | 15.5% (inactive) |
| CC1(C)Cc2c(C#N)c(N3CCOCC3)nc(-c3ccccc3)c2CO1 | 600 | -14.3% (inactive) | -25.8% (inactive) | 109% | -0.0371 | -0.989 | 0.333 | 3.66% (inactive) | -0.424 (inactive) | -7.6e-05 (inactive) | 0.0042 (inactive) | inactive | -17.1% (inactive) |
| N/C(=N\c1nc2ccccc2o1)NC(=O)c1ccccc1NC(=O)c1ccccc1 | 614 | 5.2% (inactive) | -20.4% (inactive) | 160% | 1.3 | -0.342 | -0.375 | 2.46% (inactive) | -0.361 (inactive) | -2e-05 (inactive) | 0.0114 (inactive) | inactive | 9.27% (inactive) |
| COc1ccc(-c2ncncc2-c2csc(C)n2)c(O)c1 | 573 | -4.5% (inactive) | -141% (inactive) | 135% | 0.355 | -1.54 | -0.34 | 1.9e-07% (inactive) | -0.509 (inactive) | -3.3e-05 (inactive) | 0.00463 (inactive) | inactive | 3.68% (inactive) |

Reference: PubChem BioAssay
